From PubChem BioAssay
Shown are actives, neighbours in structure and some others; about 2.8% of the full set was active somewhere.
E-sel inducer – E-selectin induction on HUVECs. activation, % at 7.58 µM. HUVEC E-selectin immunofluorescence imaging; normalized: neutral wells 0, TNF-alpha wells 100. AID 686992. 260,000 compounds, 0.37% hits. P16581;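 active = mean E-selectin-positive cell signal at least 10% of the positive control, reached in at least 60% of replicates, without over 20% cell loss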
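Test system: HUVEC | Signal: Immunofluorescence imaging | Read-out: Percent E-selectin-positive cells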
DENV2 CPE rescue – inhibitors of DENV2 cytopathic effect; CPE inhibition, % at 9.99 µM; 350,000 compounds, 1.7% hits; AID 651640; DENV2-infected cells, cytopathic effect rescue, plate reader; in the data active = CPE inhibition above about 20%, passing the limit was not always enough; tested in BHK-21 cells
SIRT5 block – inhibitors of human sirtuin-5 desuccinylase; Purified SirT5, succinyl-peptide AMC, trypsin-coupled fluorescence; inhibition, % at 15 µM; 330,000 compounds, 1.1% hits; in the data active = inhibition above about 15%
Target sequence (Q9NXA8 whole entry, looked up): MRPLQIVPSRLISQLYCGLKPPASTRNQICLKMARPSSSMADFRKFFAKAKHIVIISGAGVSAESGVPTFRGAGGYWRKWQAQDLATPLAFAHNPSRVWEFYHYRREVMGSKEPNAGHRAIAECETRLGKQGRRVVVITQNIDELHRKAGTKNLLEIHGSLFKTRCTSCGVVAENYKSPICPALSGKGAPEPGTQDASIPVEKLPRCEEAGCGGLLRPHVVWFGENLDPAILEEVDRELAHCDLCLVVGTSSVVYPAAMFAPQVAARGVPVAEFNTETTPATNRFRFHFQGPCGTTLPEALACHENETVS
Hits are given with their value.

For COc1ccc(CN(C)C[C@H]2Oc3ccc(NS(=O)(=O)c4c(C)noc4C)cc3C(=O)N([C@H](C)CO)C[C@H]2C)cc1 the results were E-sel inducer inactive, DENV2 CPE rescue 29 and SIRT5 block inactive.
C[C@H]1CN([C@@H](C)CO)C(=O)c2cc(NC(=O)CCCCCC(=O)Nc3ccccc3N)ccc2O[C@@H]1CN(C)Cc1ccc2c(c1)OCO2 was read as DENV2 CPE rescue inactive and SIRT5 block inactive.
For CCc1ccccc1Nc1nc(N)nc(CSCC(=O)Nc2ccc(C)c(C)c2)n1 the results were DENV2 CPE rescue inactive and SIRT5 block 16.
Screening O=C(Cc1ccccc1)c1ccc(O)cc1 returned E-sel inducer inactive, DENV2 CPE rescue inactive and SIRT5 block 18.
Screening CCNC(=O)c1cc2c(c(-c3cccc(-c4ccncc4)c3)n1)[C@H](CCO)N(S(=O)(=O)CC)C2 returned E-sel inducer inactive, DENV2 CPE rescue inactive and SIRT5 block inactive.
For NCC[C@@H]1CC[C@@H](NC(=O)c2ccccc2F)[C@H](CO)O1 the results were E-sel inducer inactive, DENV2 CPE rescue inactive and SIRT5 block inactive.
C[C@@H]1CN([C@H](C)CO)C(=O)c2cc(NC(=O)NC3CCCCC3)ccc2O[C@@H](C)CCCCO[C@H]1CN(C)C(=O)Nc1ccc2c(c1)OCO2 was read as E-sel inducer inactive and DENV2 CPE rescue 101.
`C[C@@H]1CN([C@H](C)CO)C(=O)c2cc(NC(=O)c3ccccc3)ccc2O[C@@H](C)CCCCO[C@@H]1CN(C)C(=O)Nc1cccc2ccccc12` gave DENV2 CPE rescue inactive and SIRT5 block inactive.
`O=c1c2ccccc2c(-c2n[nH]c(=S)o2)nn1Cc1ccccc1` gave DENV2 CPE rescue inactive.
For CCCc1c(-c2cccc(Cl)c2)ncn1Cc1cccc(-c2ccccc2)c1 the results were E-sel inducer inactive, DENV2 CPE rescue inactive and SIRT5 block inactive.
`O=C(CN1C(=O)/C(=C/c2ccco2)SC1=S)Nc1ccc(C(=O)O)c(O)c1` gave DENV2 CPE rescue inactive and SIRT5 block 62.
Screening O=C(C[C@H]1C=C[C@H](NC(=O)C2CCOCC2)[C@H](CO)O1)Nc1ccccc1 returned E-sel inducer inactive, DENV2 CPE rescue inactive and SIRT5 block inactive.
`CN1CCN(C(=O)c2cc3sc4ccccc4c3s2)CC1` gave E-sel inducer inactive, DENV2 CPE rescue 43 and SIRT5 block inactive.
Screening COCCNc1nc(NCc2ccccc2OC)c2sccc2n1 returned E-sel inducer inactive, DENV2 CPE rescue inactive and SIRT5 block inactive.
Screening CCCc1cn(CC[C@H]2CC[C@H](NS(=O)(=O)c3ccccc3Cl)[C@@H](CO)O2)nn1 returned E-sel inducer inactive, DENV2 CPE rescue inactive and SIRT5 block inactive.
`O=C(N[C@@H]1C=C[C@H](CC(=O)N2CCN(c3ccccc3)CC2)O[C@H]1CO)c1ccccc1` gave E-sel inducer inactive, DENV2 CPE rescue inactive and SIRT5 block inactive.
`COc1ccc(NC(=O)Nc2ccc3c(c2)OC[C@H](C)NC[C@@H](C)[C@H](OC)CN(C)C3=O)cc1` gave E-sel inducer inactive, DENV2 CPE rescue inactive and SIRT5 block inactive.
`Cc1ccc(C(=O)Nc2nc(-c3ccccn3)cs2)o1` gave DENV2 CPE rescue inactive and SIRT5 block inactive.
Screening COc1ccc(S(=O)(=O)Nc2ccc3c(c2)C(=O)N([C@@H](C)CO)C[C@@H](C)[C@H](CN(C)S(=O)(=O)c2cccs2)OCCCC[C@H](C)O3)cc1 returned DENV2 CPE rescue 26 and SIRT5 block inactive.
Screening CC(=O)c1cccc(NC(=S)N2CCN(S(=O)(=O)c3ccc(F)cc3)CC2)c1 returned E-sel inducer inactive, DENV2 CPE rescue inconclusive and SIRT5 block inactive.
CCN1[C@H](C(=O)NCCc2cn(C)cn2)[C@@H](CO)[C@@H]2Cn3c(ccc(-c4cccnc4)c3=O)[C@@H]21 was read as E-sel inducer inactive, DENV2 CPE rescue inactive and SIRT5 block inactive.
CCC(=O)N1[C@@H]2Cn3c(ccc(-c4ccc(F)cc4)c3=O)[C@H]1[C@@H](C(=O)N(C)C)[C@@H]2CO was read as E-sel inducer inactive, DENV2 CPE rescue inactive and SIRT5 block inactive.
C[C@@H]1CCCCO[C@H](CN(C)S(=O)(=O)c2cccs2)[C@@H](C)CN([C@@H](C)CO)C(=O)c2cc(N(C)C)ccc2O1 was read as E-sel inducer inactive, DENV2 CPE rescue inactive and SIRT5 block inactive.
Screening CCCC#Cc1cnc2c(c1)C(=O)N([C@H](C)CO)C[C@H](C)[C@@H](CN(C)Cc1ccncc1)O2 returned E-sel inducer inactive, DENV2 CPE rescue inactive and SIRT5 block inactive.
CCc1noc(C)c1C(=O)NNC(=O)COc1ccc(C)cc1 was read as E-sel inducer inactive, DENV2 CPE rescue inactive and SIRT5 block 15.
For N#C[C@@H]1[C@@H](c2ccc(-c3ccc(F)cc3)cc2)[C@H](CO)N1c1nc(-c2ccccc2)cs1 the results were E-sel inducer inactive, DENV2 CPE rescue 60.9 and SIRT5 block inactive.
`COc1cccc(C(=O)Nc2ccc3c(c2)OC[C@@H](C)NC[C@@H](C)[C@H](OC)CN(C)C3=O)c1` gave E-sel inducer inactive, DENV2 CPE rescue 22.3 and SIRT5 block inactive.
`N#C[C@H]1[C@@H](c2ccccc2-c2cccc(F)c2)[C@@H](CO)N1C(=O)C1CC1` gave E-sel inducer inactive, DENV2 CPE rescue inconclusive and SIRT5 block inactive.
CN(C)Cc1csc(NC(=O)Nc2cccc(Cl)c2)n1 was read as E-sel inducer inactive and DENV2 CPE rescue inactive.
Screening C[C@H]1CN([C@@H](C)CO)S(=O)(=O)c2ccc(Br)cc2O[C@H]1CN(C)Cc1cccnc1 returned E-sel inducer inactive, DENV2 CPE rescue inactive and SIRT5 block inactive.
O=C(Nc1ccc(Cl)cc1C(=O)NCc1cccnc1)c1ccc(Cl)cc1Cl was read as E-sel inducer inactive, DENV2 CPE rescue inactive and SIRT5 block inactive.
Screening C[C@H](O)C#Cc1ccc([C@H]2[C@@H](CO)N3CCCCN(C(=O)c4ccc(F)cc4)C[C@H]23)cc1 returned E-sel inducer inactive, DENV2 CPE rescue inactive and SIRT5 block inactive.
`COc1ccc(NC(=O)N(C)C[C@@H]2Oc3ccc(NC(=O)Cn4cnnn4)cc3C(=O)N([C@@H](C)CO)C[C@@H]2C)cc1` gave E-sel inducer inactive, DENV2 CPE rescue inactive and SIRT5 block inactive.
For COc1ccc(S(=O)(=O)N(C)C[C@H]2Oc3ccc(NC(=O)NC4CCCCC4)cc3C(=O)N([C@@H](C)CO)C[C@@H]2C)cc1 the results were E-sel inducer inactive, DENV2 CPE rescue inactive and SIRT5 block 19.
COc1cccc(C(=O)Nc2ccc3c(c2)C(=O)N(C)[C@@H]2CC[C@H](CC(=O)NCC(F)(F)F)O[C@@H]2CO3)c1 was read as E-sel inducer inactive, DENV2 CPE rescue inactive and SIRT5 block inactive.
O=C(C[C@H]1CC[C@@H]2[C@H](COC[C@H](O)CN2Cc2cccc(C(F)(F)F)c2)O1)NCCc1ccccc1 was read as E-sel inducer inactive, DENV2 CPE rescue inactive and SIRT5 block inactive.
Screening CCCN(C)C[C@H]1Oc2cc(C#CC(C)(C)O)ccc2S(=O)(=O)N([C@H](C)CO)C[C@H]1C returned E-sel inducer inactive, DENV2 CPE rescue inactive and SIRT5 block inactive.
